According to article PMC6726451 (Science Advances, 2019):
“And” between values parts separate entries of the source, which are not always exact repeats. Identical values can stand only once.

Assays:
[1] = biological target: T1, TtClpP (Thermus thermophilus, UniProt Q5SKM8); assay: TAMRA-FP labeling of TtClpP active-site serines; assay type: biochemical; conditions: TAMRA-FP 5 μM, TtClpP 1 mg/ml, bortezomib 100 μM
[2] = biological target: T1, TtClpP; assay: TtClpP peptidase activity, PKMamc degradation; assay type: biochemical; conditions: Fig. 1B
[3] = biological target: T2, MtbClpP1P2 complex (Mycobacterium tuberculosis, UniProt P9WPC3+P9WPC5); conditions: cited from earlier work
[4] = biological target: EcClpP (Escherichia coli, UniProt P0A6G7); assay: EcClpP peptidase activity, PKMamc degradation; assay type: biochemical
Outline: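 Purified E. coli ClpP was mixed in 50 mM Hepes (pH 7.6) and 50 mM NaCl with the fluorogenic tripeptide PKMamc (100 μM working concentration) and test compound, or a matching DMSO volume. AMC release was read at 340-nm excitation and 462-nm emission at defined intervals. An apparent IC50 was derived from peptidase activity.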

[5] = biological target: T1, TtClpP; assay: FITC-casein degradation by TtClpP; assay type: biochemical; conditions: TtClpP 0.1 μM complex
Outline: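 FITC-casein, passed over a G25 column to remove free fluorescein, was used at 0.15 μM with TtClpP14 (0.1 μM). Test compound was added at a range of concentrations. Fluorescence rise was monitored at 440-nm excitation, 509-nm emission and 495-nm cutoff. Initial degradation rates after temperature equilibration were plotted against compound concentration.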

[6] = biological target: T1, TtClpP; assay: FtsZ degradation by TtClpP, SDS-gel electrophoresis; assay type: biochemical; conditions: 200 μM and 2 mM bortezomib, 37°C, TtClpP 1 μM complex
Outline: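 Purified intrinsically disordered E. coli FtsZ (20 μM) was incubated at 37°C with TtClpP14 (1 μM) and the stated test-compound concentrations. Aliquots were withdrawn at set time points and resolved on a 15% SDS gel to follow FtsZ loss.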

[7] = biological target: TtClpP with TtClpX (Thermus thermophilus, UniProt Q5SKM8); assay: TtClpP peptidase activity in the presence of TtClpX; assay type: biochemical
Outline: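 N-terminally truncated TtClpX and TtClpP were expressed in E. coli BL21RIL and purified by NiNTA and SEC. Concentrations are given as hexamer and tetradecamer. TtClpP (0.1 μM complex) was mixed with TtClpX at varying ClpX6/ClpP14 molar ratios in 50 mM Hepes (pH 7.6) and 50 mM NaCl, without or with 10 μM test compound. PKMamc hydrolysis was read at 340/462 nm, at 60°C unless otherwise indicated. The ratio giving half-maximal activation was derived from activation plotted against molar ratio.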

[8] = biological target: T1, TtClpP; assay: Isothermal titration calorimetry fitted to the MWC model; assay type: binding
Outline: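 TtClpP (10 μM, cell) was titrated with test compound (1.4 mM, syringe) in 50 mM Hepes (pH 7.6) and 50 mM NaCl at 25°, 35° and 45°C. Solutions were degassed. Each run used 19 injections 150 s apart with stirring at 750 rpm, in replicates. Integrated heats were fitted by nonlinear least squares to an MWC model with 14 identical single-site subunits. The fit gave KR, KT, γ, enthalpies and active fraction N.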

[9] = biological target: T1, TtClpP; assay: Dynamic light scattering, hydrodynamic radius of TtClpP; conditions: 5 mM bortezomib; for hydrodynamic radius Rhyd of TtClpP: TtClpP 3 μM
Outline: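 TtClpP (3 μM) was measured in 100 mM tris (pH 8.5), 100 mM NaCl and 5% glycerol, with no additive or with 5 mM bortezomib added, at 25° or 45°C. Each condition was run in triplicate, three times for each of two TtClpP samples. Hydrodynamic radius is the average of these replicates.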

[10] = biological target: T1, TtClpP; assay: Solution-state methyl NMR of Ile-δ1-CH3-labeled TtClpP; assay type: binding; conditions: 2 mM bortezomib, TtClpP 250 μM, 60°C
Outline: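 Uniformly 2H,15N-labelled TtClpP carrying Ile-δ1-13CH3 labels, and its S97A mutant, were used. Protein was expressed in D2O and refolded from urea-solubilised inclusion bodies by NiNTA and SEC. Protein (250 μM) was mixed with 2 mM test compound or the DMSO equivalent in 100 mM tris (pH 8.5), 100 mM NaCl and 5% glycerol. 2D SOFAST-methyl-TROSY spectra were recorded at 700 MHz and 60°C, for 10–120 min per sample.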

[11] = biological target: S97A TtClpP (Thermus thermophilus, UniProt Q5SKM8, S97A); assay type: binding; conditions: 2 mM bortezomib, S97A TtClpP 250 μM, 60°C
[12] = biological target: T1, TtClpP; assay: MAS solid-state NMR chemical shift perturbations; assay type: binding; conditions: 10 mM bortezomib, sedimented TtClpP
[13] = biological target: T2, MtbClpP1P2 complex; assay: MtbClpP1P2 peptidase activity; assay type: biochemical
[14] = test system: MtbClpXP1P2 complex; conditions: in vivo cell screen; cited from earlier work
[15] = test system: proteasome; conditions: cited from earlier work
[16] = 35°C, absolute error 0.3 kcal/mol
[17] = 45°C, absolute error 0.3 kcal/mol

## O=c1oc(Cl)c(Cl)c2ccccc12 [DCC, dichloroisocoumarin]
[1]
  TAMRA-FP labeling of TtClpP: reduced the amount of TAMRA bound to ClpP

## Bz-LL
[2]
  activation of TtClpP peptidase activity compared with bortezomib: capable to activate TtClpP, albeit with lower efficiency
[3]
  activation of MtbClpP1P2: most potent of these activators in Mtb

## NC(N)=O [urea]
[1]
  TAMRA-FP labeling of TtClpP: reduced the amount of TAMRA bound to ClpP

## CC(C)C[C@H](NC(=O)[C@H](Cc1ccccc1)NC(=O)c1cnccn1)B(O)O [bortezomib]
[4]
  IC50: 1.6 µM
[5]
  concentration dependence of FITC-casein degradation activation: linear and no reduction of the activation was observed up to 100 μM
[5]; FITC-casein 0.15 μM
  effect on FITC-casein degradation: a striking activation was observed
[6]
  FtsZ degradation by TtClpP: degradation of FtsZ was observed
[7]; bortezomib 10 μM, PKM-amc 100 μM
  effect on TtClpP peptidase activity in the presence of ClpX: acted as an inhibitor
[7]; bortezomib-loaded TtClpP, bortezomib 10 μM
  ClpX6/ClpP14 ratio at half-maximal peptidase activity: 2.4 ± 0.3 and 2.4
[7]; in the presence of bortezomib, ratio 2.4
  TtClpX6 concentration at half-maximal activation: 120 nM
[1]
  TAMRA-FP labeling of TtClpP: failed to observe any increase of TAMRA-FP labeling
[8]; 25°C
  KT, association constant for the tense state: No apparent cooperativity
  N, fraction of active or binding-competent protein: 0.97
  ΔHT, binding enthalpy of the T state: No apparent cooperativity
  ΔHγ, conformational enthalpy between R and T conformations: No apparent cooperativity
  γ, equilibrium constant between R and T conformations in the absence of the ligand: No apparent cooperativity
[8]; 25°C, absolute error 0.3 kcal/mol
  ΔHR, binding enthalpy of the R state: -0.5 kcal/mol
[8]; 35°C
  N, fraction of active or binding-competent protein: 0.97
[8]; [16]
  ΔHR, binding enthalpy of the R state: -0.9 kcal/mol
  ΔHT, binding enthalpy of the T state: -0.1 kcal/mol
  ΔHγ, conformational enthalpy between R and T conformations: -0.3 kcal/mol
[8]; 35°C, relative error 30%
  KT, association constant for the tense state: 28000 M⁻¹
  γ, equilibrium constant between R and T conformations in the absence of the ligand: 3.3
[8]; 45°C
  N, fraction of active or binding-competent protein: 1.00
[8]; [17]
  ΔHR, binding enthalpy of the R state: -1.5 kcal/mol
  ΔHT, binding enthalpy of the T state: -0.3 kcal/mol
  ΔHγ, conformational enthalpy between R and T conformations: -0.2 kcal/mol
[8]; 45°C, relative error 30%
  KR, association constant for the relaxed state: 65000 M⁻¹
  KT, association constant for the tense state: 25000 M⁻¹
[8]; Kd,R = KR^−1, R state, higher affinity
  Kd: 15 µM
[8]; Kd,T = KT^−1, T state, lower affinity
  Kd: 40 µM
[8]; R and T equally populated, MWC model
  free bortezomib concentration at the R↔T crossover point: around 2 μM
[9]
  increase in Rhyd of TtClpP on addition of bortezomib: approximately 8 Å
[9]; 25°C
  hydrodynamic radius Rhyd of TtClpP: 6.673 ± 0.192 nm and 6.67 nm
[9]; 45°C
  hydrodynamic radius Rhyd of TtClpP: 6.702 ± 0.176 nm
[10]
  binding to wild-type TtClpP by spectral changes: unambiguously confirms binding
[11]
  spectral changes of the S97A mutant: no spectral changes were observed
[12]
  chemical shift perturbations on addition of bortezomib: bortezomib interacts with the active site
[13]
  effect on MtbClpP1P2 peptidase activity: could also activate the peptidase activity of the MtbClpP1P2 complex
[14]
  effect on GFPssrA degradation by the MtbClpXP1P2 complex: inhibitor of GFPssrA degradation
[15]
  affinity for the chymotrypsin-like sites of the proteasome: nanomolar affinity
  effect on the chymotrypsin site of the proteasome: inhibits efficiently
  effect on the trypsin site of the proteasome: paradoxical activation
